Laboratory results taken from ChEMBL document CHEMBL3588807, “Cytotoxic Indolocarbazoles from Actinomadura melliaura ATCC 39691” (J Nat Prod, 2015).
Active and inactive are the calls of the source. No cut-off for these calls is given here.

Legend:
Saccharomyces cerevisiae [1] = test: Antimicrobial activity against Saccharomyces cerevisiae ATCC 204508 assessed as inhibition of microbial growth incubated for 24 hrs; type: functional; conditions: ATCC 204508, 24 h
How it was run: (§1)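 MIC determined in triplicate against bacterial and yeast strains. Bacterial MICs were read after 16–48 h of incubation and the Saccharomyces cerevisiae MIC after 24 h. Procedure otherwise follows an earlier report.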

PC-3 [2] = test: Cytotoxic activity against human PC3 cells assessed as cell viability at 10 uM incubated for 72 hrs; type: functional; conditions: PC-3, 72 h, read-out: Activity
How it was run: (§2)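 Single-dose viability screen at 10 μM, run in triplicate, on human cancer cell lines.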

[3] = tested on: Mycolicibacterium smegmatis; test: Antimicrobial activity against Mycobacterium smegmatis ATCC 14468 assessed as inhibition of microbial growth incubated for 16 to 48 hrs; type: functional; how it was run: as §1
Staphylococcus aureus [4] = test: Antimicrobial activity against Staphylococcus aureus ATCC 6538 assessed as inhibition of microbial growth incubated for 16 to 48 hrs; type: functional; how it was run: as §1
A549 [5] = test: Cytotoxic activity against human A549 cells assessed as cell viability at 10 uM incubated for 72 hrs; type: functional; conditions: A549, 72 h, read-out: Activity; how it was run: as §2
Micrococcus luteus [6] = test: Antimicrobial activity against Micrococcus luteus NRRL B-287 assessed as inhibition of microbial growth incubated for 16 to 48 hrs; type: functional; how it was run: as §1
Escherichia coli = test: Antimicrobial activity against Escherichia coli NRRL B-3708 assessed as inhibition of microbial growth up to 60 uM incubated for 16 to 48 hrs; type: functional, organism-based; how it was run: as §1
[7] = Cytotoxic activity against human U118MG cells assessed as cell viability at 10 uM incubated for 72 hrs; type: functional; conditions: U-118-MG, read-out: Activity; how it was run: as §2
Salmonella enterica = test: Antimicrobial activity against Salmonella enterica ATCC 10708 assessed as inhibition of microbial growth up to 60 uM incubated for 16 to 48 hrs; type: functional, organism-based; how it was run: as §1
PC-3 [8] = test: Cytotoxic activity against human PC3 cells assessed as reduction in cell viability incubated for 72 hrs; type: functional, cell-based; conditions: PC-3, 72 h
How it was run: (§3)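 IC50 determined from viability over 0.03 to 100 000 nM, run in triplicate, on human cancer cell lines.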

A549 [9] = test: Cytotoxic activity against human A549 cells assessed as reduction in cell viability incubated for 72 hrs; type: functional, cell-based; conditions: A549, 72 h; how it was run: as §3
[10] = Cytotoxic activity against human U118MG cells assessed as reduction in cell viability incubated for 72 hrs; type: functional, cell-based; conditions: U-118-MG; how it was run: as §3
Saccharomyces cerevisiae [11] = test: Antimicrobial activity against Saccharomyces cerevisiae ATCC 204508 assessed as inhibition of microbial growth up to 60 uM incubated for 24 hrs; type: functional, organism-based; how it was run: as §1
Micrococcus luteus [12] = test: Antimicrobial activity against Micrococcus luteus NRRL B-287 assessed as inhibition of microbial growth up to 60 uM incubated for 16 to 48 hrs; type: functional, organism-based; how it was run: as §1
[13] = tested on: Mycolicibacterium smegmatis; test: Antimicrobial activity against Mycobacterium smegmatis ATCC 14468 assessed as inhibition of microbial growth up to 120 uM incubated for 16 to 48 hrs; type: functional, organism-based; how it was run: as §1
Staphylococcus aureus [14] = test: Antimicrobial activity against Staphylococcus aureus ATCC 6538 assessed as inhibition of microbial growth up to 60 uM incubated for 16 to 48 hrs; type: functional, organism-based; how it was run: as §1

SMILES	MIC (Saccharomyces cerevisiae [1])	viability at 10 µM (PC-3 [2])	MIC [3]	MIC (Staphylococcus aureus [4])	viability at 10 µM (A549 [5])	MIC (Micrococcus luteus [6])	growth inhibition (GI) (Escherichia coli)	viability at 10 µM [7]	growth inhibition (GI) (Salmonella enterica)	IC50 (PC-3 [8])	IC50 (A549 [9])	IC50 [10]	growth inhibition (GI) (Saccharomyces cerevisiae [11])	growth inhibition (GI) (Micrococcus luteus [12])	growth inhibition (GI) [13]	growth inhibition (GI) (Staphylococcus aureus [14])
CN[C@H]1CO[C@@H](OC[C@H]2O[C@@H](n3c4ccccc4c4c5c(c6c7ccccc7[nH]c6c43)C(=O)N(C)C5=O)[C@H](O)[C@@H](O)[C@@H]2OC)C[C@@H]1O	> 60 µM	36.4%	120 µM	7.5 µM	16.6%	7.5 µM	inactive	29.4%	inactive							
CN[C@H]1CO[C@@H](OC[C@H]2O[C@@H](n3c4c(Cl)cccc4c4c5c(c6c7ccccc7[nH]c6c43)C(=O)N(C)C5=O)[C@H](O)[C@@H](O)[C@@H]2OC)C[C@@H]1O	7.5 µM	27%	60 µM	1 µM	10.5%	7.5 µM	inactive	20.8%	inactive	106 nM	76.4 nM	56.8 nM				
O=C1NC(=O)c2c1c1c3ccccc3[nH]c1c1c2c2ccccc2n1[C@@H]1O[C@H](CO)[C@@H](O)[C@H](O)[C@H]1O		47.7%			32.6%		inactive	53.6%	inactive				inactive	inactive	inactive	inactive
CO[C@H]1[C@H](O)[C@@H](O)[C@H](n2c3c(Cl)cccc3c3c4c(c5c6ccccc6[nH]c5c32)C(=O)N(C)C4=O)O[C@@H]1CO		69%			47.4%		inactive	40.5%	inactive				inactive	inactive	inactive	inactive
CN[C@H]1CO[C@@H](OC[C@H]2O[C@@H](n3c4c(Cl)cccc4c4c5c(c6c7ccccc7[nH]c6c43)C(=O)NC5=O)[C@H](O)[C@@H](O)[C@@H]2OC)C[C@@H]1O	> 60 µM	39%	120 µM	7.5 µM	19.9%	7.5 µM	inactive	31.3%	inactive	45.8 nM	69.6 nM	47.3 nM				
CO[C@H]1[C@H](O)[C@@H](O)[C@H](n2c3ccccc3c3c4c(c5c6ccccc6[nH]c5c32)C(=O)N(C)C4=O)O[C@@H]1CO	> 60 µM	98.3%	> 120 µM	7.5 µM	96.6%	15 µM	inactive	61%	inactive							
CN1C(=O)c2c(c3c4cccc(Cl)c4[nH]c3c3[nH]c4ccccc4c23)C1=O		155%			164%		inactive	186%	inactive				inactive	inactive	inactive	inactive
